According to ChEMBL document CHEMBL1156877, “Discovery of 6-benzyloxyquinolines as c-Met selective kinase inhibitors” (Bioorg Med Chem Lett, 2010):

Experiments:
[1] = target: Vascular endothelial growth factor receptor 2 (Homo sapiens, UniProt P35968); test: Inhibition of recombinant KDR by TR-FRET assay
Procedure, shortened: (§1)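 Recombinant tyrosine kinase incubated with test compound and substrate peptide/ATP for 90 min at 30 °C; enzyme amount, ATP level, substrate and cation vary by kinase. Reaction stopped, then TR-FRET reagent with europium-labelled anti-phospho-substrate antibody added for 5 min at room temperature; substrate phosphorylation read as time-resolved fluorescence.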

[2] = target: Proto-oncogene tyrosine-protein kinase Src (Homo sapiens, UniProt P12931); test: Inhibition of recombinant Src by TR-FRET assay; procedure, shortened: as §1
[3] = target: Hepatocyte growth factor receptor (Homo sapiens, UniProt P08581); test: Inhibition of recombinant c-Met by TR-FRET assay
[4] = target: T1, Aurora kinase A (Homo sapiens, UniProt O14965); test: Inhibition of recombinant Aurora A by IMAP assay
T1 sequence (O14965 whole entry): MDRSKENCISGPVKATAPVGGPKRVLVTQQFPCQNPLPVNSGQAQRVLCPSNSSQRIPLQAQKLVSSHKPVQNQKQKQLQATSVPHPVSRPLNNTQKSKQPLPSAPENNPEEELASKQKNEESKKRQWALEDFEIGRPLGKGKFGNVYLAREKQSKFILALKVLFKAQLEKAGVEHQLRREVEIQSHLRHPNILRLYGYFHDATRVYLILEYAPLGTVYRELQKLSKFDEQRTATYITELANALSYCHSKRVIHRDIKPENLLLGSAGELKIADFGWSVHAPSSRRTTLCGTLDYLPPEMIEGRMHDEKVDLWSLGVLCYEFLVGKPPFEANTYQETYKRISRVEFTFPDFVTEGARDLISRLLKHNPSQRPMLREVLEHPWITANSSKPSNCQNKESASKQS
Procedure, shortened: (§2)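 Recombinant enzyme mixed with test compound and substrate peptide/ATP solution, incubated 90 min at 30 °C; enzyme quantity, ATP, substrate and cation set per kinase. IMAP reagent then added for 5 min at room temperature, and peptide phosphorylation quantified by fluorescence polarization.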

[5] = target: T2, Protein kinase C beta type (Homo sapiens, UniProt P05771); test: Inhibition of recombinant PKCbeta2 by IMAP assay; procedure, shortened: as §2
[6] = target: Fibroblast growth factor receptor 2 (Homo sapiens, UniProt P21802); test: Inhibition of recombinant FGFR2 by TR-FRET assay; procedure, shortened: as §1
[7] = target: Mast/stem cell growth factor receptor Kit (Homo sapiens, UniProt P10721); test: Inhibition of recombinant Kit by TR-FRET assay; procedure, shortened: as §1
[8] = target: Cyclin-dependent kinase 2 (Homo sapiens, UniProt P24941); test: Inhibition of recombinant CDK2 by IMAP assay; procedure, shortened: as §2
[9] = target: Tyrosine-protein kinase Fyn (Homo sapiens, UniProt P06241); test: Inhibition of recombinant Fyn by TR-FRET assay; procedure, shortened: as §1
[10] = target: Cyclin-dependent kinase 1 (Homo sapiens, UniProt P06493); test: Inhibition of recombinant CDK1 by IMAP assay; procedure, shortened: as §2
[11] = target: Ephrin type-A receptor 2 (Homo sapiens, UniProt P29317); test: Inhibition of recombinant EphA2 by TR-FRET assay; procedure, shortened: as §1
[12] = target: RAC-alpha serine/threonine-protein kinase (Homo sapiens, UniProt P31749); test: Inhibition of recombinant AKT1 by IMAP assay; procedure, shortened: as §2
[13] = target: Tyrosine-protein kinase ABL1 (Homo sapiens, UniProt P00519); test: Inhibition of recombinant Abl by TR-FRET assay; procedure, shortened: as §1
[14] = target: T3, Tyrosine-protein kinase receptor UFO (Homo sapiens, UniProt P30530); test: Inhibition of recombinant AXL by TR-FRET assay; procedure, shortened: as §1
T3 sequence (P30530 whole entry): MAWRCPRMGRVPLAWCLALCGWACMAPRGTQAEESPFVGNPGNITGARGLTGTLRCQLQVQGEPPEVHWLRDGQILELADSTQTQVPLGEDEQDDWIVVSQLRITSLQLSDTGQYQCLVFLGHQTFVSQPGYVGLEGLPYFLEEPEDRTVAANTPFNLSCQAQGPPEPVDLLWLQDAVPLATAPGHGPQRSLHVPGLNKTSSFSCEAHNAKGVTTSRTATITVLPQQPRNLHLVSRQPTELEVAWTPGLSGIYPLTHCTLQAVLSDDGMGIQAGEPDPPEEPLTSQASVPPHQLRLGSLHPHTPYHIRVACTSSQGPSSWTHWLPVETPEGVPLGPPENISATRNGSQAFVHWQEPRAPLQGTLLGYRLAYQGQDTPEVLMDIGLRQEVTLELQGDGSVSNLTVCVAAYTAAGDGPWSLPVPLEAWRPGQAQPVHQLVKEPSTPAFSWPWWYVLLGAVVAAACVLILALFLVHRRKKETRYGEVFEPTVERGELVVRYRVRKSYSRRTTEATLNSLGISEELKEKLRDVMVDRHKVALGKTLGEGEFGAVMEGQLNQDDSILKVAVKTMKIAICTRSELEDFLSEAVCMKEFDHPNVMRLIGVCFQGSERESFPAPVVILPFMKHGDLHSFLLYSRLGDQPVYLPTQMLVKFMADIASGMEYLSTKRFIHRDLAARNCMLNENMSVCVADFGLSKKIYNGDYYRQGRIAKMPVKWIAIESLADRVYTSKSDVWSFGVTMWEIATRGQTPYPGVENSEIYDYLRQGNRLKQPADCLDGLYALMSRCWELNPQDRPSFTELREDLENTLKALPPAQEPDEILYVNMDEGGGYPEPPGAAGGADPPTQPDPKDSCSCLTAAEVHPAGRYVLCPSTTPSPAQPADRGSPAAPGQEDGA

[15] = Inhibition of recombinant PDGFR by TR-FRET assay; procedure, shortened: as §1
[16] = target: Leukocyte tyrosine kinase receptor (Homo sapiens, UniProt P29376); test: Inhibition of recombinant LTK by TR-FRET assay; procedure, shortened: as §1
[17] = Inhibition of recombinant PKA by IMAP assay; procedure, shortened: as §2
[18] = target: T4, Receptor-type tyrosine-protein kinase FLT3 (Homo sapiens, UniProt P36888); test: Inhibition of recombinant Flt3 by TR-FRET assay; procedure, shortened: as §1
T4 sequence (P36888 whole entry): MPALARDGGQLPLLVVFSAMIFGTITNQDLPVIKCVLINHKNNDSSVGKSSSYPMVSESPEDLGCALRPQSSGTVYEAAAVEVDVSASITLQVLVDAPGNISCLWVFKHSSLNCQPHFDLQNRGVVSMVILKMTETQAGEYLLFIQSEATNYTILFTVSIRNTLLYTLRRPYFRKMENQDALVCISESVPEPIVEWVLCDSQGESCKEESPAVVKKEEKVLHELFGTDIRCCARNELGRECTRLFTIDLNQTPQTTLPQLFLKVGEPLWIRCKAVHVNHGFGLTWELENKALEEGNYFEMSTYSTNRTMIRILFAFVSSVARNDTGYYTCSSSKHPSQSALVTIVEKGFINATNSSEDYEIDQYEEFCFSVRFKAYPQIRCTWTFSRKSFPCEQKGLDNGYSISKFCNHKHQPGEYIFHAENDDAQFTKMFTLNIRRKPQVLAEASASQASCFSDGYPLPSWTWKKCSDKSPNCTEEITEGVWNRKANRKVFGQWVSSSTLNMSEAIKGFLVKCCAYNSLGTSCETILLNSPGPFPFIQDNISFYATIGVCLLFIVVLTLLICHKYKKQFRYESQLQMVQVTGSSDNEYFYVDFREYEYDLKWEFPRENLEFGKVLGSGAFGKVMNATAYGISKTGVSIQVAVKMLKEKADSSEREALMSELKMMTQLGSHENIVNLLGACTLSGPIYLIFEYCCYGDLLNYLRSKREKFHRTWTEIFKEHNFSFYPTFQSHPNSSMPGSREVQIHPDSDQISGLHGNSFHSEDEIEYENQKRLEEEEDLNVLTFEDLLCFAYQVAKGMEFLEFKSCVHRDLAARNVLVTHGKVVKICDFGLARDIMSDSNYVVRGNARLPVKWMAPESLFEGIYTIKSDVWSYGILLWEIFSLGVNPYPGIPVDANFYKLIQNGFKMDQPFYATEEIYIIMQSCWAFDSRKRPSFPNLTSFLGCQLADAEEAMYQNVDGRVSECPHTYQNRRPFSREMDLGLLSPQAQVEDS

[19] = target: T2, Protein kinase C beta type; test: Inhibition of recombinant PKCbeta1 by IMAP assay; procedure, shortened: as §2
[20] = target: Tyrosine-protein kinase Lck (Homo sapiens, UniProt P06239); test: Inhibition of recombinant LCK by TR-FRET assay
[21] = target: Macrophage-stimulating protein receptor (Homo sapiens, UniProt Q04912); test: Inhibition of recombinant RON by TR-FRET assay; procedure, shortened: as §1
[22] = target: Insulin-like growth factor 1 receptor (Homo sapiens, UniProt P08069); test: Inhibition of recombinant IGF1R by TR-FRET assay; procedure, shortened: as §1
[23] = target: Tyrosine-protein kinase Yes (Homo sapiens, UniProt P07947); test: Inhibition of recombinant YES by TR-FRET assay; procedure, shortened: as §1
[24] = target: Protein-tyrosine kinase 6 (Homo sapiens, UniProt Q13882); test: Inhibition of recombinant BRK by TR-FRET assay; procedure, shortened: as §1
[25] = Solubility in fasted state simulated intestinal fluid; format: physicochemical
[26] = target: Protein kinase C alpha type (Homo sapiens, UniProt P17252); test: Inhibition of recombinant PKCalpha by IMAP assay; procedure, shortened: as §2
[27] = target: Insulin receptor (Homo sapiens, UniProt P06213); test: Inhibition of recombinant InsR by TR-FRET assay
[28] = test system: MKN-45; test: Cytotoxicity against human MKN45 cells after 96 hrs by WST8 assay; format: functional, cell-based; conditions: MKN-45, 96 h
Procedure, shortened: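 Tumour cells exposed to a range of compound concentrations for 96 h; cytotoxicity read with WST-8 cell counting kit.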

Vascular endothelial growth factor receptor 2, sequence (P35968 whole entry): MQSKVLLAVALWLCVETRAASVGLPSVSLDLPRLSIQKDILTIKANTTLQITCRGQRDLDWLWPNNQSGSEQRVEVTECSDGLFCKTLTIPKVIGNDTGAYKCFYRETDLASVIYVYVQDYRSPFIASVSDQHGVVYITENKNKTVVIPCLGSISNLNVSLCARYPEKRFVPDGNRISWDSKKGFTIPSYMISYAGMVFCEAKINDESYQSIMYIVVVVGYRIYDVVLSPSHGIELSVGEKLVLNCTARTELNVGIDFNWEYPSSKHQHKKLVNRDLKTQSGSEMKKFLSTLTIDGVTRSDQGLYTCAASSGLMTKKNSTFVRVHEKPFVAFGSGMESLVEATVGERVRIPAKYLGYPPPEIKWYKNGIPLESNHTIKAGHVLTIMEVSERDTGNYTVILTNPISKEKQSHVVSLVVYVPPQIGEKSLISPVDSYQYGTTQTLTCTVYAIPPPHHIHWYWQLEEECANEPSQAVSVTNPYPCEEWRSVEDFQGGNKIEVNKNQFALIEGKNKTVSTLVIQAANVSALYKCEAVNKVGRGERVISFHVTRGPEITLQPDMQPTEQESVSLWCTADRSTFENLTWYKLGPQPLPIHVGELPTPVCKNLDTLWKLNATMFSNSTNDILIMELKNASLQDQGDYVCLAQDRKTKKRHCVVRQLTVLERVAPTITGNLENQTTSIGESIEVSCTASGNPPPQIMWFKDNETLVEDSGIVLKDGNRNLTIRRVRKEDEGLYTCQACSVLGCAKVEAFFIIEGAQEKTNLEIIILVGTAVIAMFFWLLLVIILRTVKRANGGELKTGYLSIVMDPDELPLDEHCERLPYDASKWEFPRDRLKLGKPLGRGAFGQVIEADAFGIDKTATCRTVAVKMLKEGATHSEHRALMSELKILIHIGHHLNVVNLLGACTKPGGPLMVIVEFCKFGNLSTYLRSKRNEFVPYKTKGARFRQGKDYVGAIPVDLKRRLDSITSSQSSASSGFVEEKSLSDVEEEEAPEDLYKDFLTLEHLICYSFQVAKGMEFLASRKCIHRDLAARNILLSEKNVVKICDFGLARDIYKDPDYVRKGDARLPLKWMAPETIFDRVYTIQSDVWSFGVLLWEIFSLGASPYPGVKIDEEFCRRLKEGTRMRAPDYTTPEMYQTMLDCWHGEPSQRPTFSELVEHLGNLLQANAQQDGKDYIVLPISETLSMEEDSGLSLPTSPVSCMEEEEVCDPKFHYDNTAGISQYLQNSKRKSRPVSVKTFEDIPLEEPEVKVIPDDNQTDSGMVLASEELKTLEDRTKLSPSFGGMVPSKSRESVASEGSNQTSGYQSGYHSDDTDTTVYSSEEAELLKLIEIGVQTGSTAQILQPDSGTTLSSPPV
T2 sequence (P05771 whole entry): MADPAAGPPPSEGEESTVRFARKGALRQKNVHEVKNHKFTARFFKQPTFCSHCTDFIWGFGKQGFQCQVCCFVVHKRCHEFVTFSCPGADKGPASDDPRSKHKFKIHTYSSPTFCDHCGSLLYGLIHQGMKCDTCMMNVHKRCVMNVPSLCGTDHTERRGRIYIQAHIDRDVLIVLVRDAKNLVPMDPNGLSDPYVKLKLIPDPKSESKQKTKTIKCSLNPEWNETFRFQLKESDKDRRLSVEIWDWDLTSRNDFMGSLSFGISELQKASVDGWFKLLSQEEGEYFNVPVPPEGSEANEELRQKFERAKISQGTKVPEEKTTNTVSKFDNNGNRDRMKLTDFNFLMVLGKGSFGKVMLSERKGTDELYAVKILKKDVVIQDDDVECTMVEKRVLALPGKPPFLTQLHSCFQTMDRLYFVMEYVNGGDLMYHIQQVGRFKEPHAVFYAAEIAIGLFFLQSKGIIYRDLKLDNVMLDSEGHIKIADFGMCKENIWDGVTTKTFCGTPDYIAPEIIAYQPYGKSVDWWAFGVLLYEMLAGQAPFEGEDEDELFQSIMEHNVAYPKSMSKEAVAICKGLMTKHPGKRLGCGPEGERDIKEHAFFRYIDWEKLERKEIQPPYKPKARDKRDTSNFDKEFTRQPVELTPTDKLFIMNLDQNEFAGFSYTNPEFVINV
Proto-oncogene tyrosine-protein kinase Src, sequence (P12931 2-536 limits assumed): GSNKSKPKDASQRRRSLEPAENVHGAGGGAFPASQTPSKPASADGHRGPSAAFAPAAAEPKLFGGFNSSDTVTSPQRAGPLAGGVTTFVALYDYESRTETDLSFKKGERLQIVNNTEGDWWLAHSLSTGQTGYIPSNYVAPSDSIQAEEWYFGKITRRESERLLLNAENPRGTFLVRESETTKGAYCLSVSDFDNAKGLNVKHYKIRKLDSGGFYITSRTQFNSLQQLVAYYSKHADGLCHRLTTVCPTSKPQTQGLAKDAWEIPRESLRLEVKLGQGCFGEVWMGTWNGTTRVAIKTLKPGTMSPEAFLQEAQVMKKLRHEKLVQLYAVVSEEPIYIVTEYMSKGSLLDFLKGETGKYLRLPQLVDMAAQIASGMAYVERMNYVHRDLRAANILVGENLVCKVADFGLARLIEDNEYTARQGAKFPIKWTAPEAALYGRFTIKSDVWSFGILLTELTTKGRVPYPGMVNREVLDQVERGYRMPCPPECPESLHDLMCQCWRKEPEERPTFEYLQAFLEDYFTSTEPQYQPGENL
Hepatocyte growth factor receptor, sequence (P08581 whole entry): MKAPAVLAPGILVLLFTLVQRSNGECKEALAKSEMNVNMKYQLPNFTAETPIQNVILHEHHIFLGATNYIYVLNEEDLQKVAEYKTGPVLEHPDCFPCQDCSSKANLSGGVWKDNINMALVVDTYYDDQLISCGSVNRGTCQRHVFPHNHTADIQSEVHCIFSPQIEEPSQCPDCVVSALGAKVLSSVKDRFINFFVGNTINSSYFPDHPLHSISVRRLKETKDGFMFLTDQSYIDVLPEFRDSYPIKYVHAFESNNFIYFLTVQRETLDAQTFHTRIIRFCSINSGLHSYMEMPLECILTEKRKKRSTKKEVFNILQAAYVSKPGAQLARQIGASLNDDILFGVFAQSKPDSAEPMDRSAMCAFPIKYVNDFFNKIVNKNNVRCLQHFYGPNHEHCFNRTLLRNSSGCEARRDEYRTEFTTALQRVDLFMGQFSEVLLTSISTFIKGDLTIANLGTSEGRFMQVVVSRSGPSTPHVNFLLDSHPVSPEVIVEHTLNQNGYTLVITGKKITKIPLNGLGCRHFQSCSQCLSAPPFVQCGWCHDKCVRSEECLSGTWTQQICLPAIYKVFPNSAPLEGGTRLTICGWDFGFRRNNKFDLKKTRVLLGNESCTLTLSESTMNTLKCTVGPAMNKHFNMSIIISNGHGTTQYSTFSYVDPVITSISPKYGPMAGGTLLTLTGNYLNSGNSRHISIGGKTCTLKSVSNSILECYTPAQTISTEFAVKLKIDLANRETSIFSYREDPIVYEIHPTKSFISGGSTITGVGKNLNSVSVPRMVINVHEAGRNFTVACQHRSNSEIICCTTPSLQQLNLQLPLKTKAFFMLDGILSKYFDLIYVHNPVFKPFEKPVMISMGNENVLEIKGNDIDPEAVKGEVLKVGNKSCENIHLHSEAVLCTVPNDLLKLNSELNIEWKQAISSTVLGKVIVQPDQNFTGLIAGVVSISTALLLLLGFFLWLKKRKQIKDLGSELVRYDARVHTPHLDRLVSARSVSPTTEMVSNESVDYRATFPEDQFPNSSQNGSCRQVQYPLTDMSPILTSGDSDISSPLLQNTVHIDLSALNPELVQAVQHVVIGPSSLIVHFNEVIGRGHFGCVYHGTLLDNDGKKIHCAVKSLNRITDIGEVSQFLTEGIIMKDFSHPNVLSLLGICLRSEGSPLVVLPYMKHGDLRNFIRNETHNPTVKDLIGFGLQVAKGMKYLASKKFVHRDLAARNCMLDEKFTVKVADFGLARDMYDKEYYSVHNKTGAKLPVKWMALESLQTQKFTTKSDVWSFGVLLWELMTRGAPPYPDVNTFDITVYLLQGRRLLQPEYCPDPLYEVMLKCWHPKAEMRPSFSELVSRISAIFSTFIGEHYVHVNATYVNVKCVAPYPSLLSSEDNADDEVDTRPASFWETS
Cyclin-dependent kinase 1, sequence (P06493 whole entry): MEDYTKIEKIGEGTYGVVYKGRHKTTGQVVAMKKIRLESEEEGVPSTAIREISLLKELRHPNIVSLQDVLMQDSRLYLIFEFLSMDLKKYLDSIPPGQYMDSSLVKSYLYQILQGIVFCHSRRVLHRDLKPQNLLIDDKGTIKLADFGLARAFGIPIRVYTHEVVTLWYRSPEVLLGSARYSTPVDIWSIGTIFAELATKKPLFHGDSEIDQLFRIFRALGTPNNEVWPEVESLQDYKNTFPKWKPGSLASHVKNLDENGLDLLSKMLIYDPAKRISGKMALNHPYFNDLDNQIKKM
Fibroblast growth factor receptor 2, sequence (P21802 whole entry): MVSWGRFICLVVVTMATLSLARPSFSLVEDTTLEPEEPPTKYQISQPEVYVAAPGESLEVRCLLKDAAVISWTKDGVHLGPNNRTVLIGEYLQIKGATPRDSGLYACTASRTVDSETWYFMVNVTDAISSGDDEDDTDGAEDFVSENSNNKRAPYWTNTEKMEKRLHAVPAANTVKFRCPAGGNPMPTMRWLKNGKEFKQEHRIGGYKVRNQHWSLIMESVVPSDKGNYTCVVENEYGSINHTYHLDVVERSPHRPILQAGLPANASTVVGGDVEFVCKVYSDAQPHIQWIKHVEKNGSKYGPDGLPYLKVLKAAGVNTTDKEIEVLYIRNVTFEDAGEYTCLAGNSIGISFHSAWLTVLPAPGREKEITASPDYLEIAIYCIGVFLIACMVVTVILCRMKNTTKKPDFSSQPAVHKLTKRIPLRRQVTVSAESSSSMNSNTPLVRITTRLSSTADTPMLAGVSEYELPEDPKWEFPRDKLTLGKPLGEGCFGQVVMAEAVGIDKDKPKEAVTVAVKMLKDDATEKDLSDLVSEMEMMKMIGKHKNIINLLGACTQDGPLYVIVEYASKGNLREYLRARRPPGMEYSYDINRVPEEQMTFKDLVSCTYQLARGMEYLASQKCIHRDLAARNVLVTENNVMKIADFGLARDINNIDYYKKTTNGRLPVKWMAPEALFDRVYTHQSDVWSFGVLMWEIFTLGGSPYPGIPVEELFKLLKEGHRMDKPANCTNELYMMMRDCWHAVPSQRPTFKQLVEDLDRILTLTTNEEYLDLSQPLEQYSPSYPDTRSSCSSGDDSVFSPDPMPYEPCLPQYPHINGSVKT

## C[C@H](Oc1ccc2ncccc2c1)c1c(Cl)ccc(F)c1Cl
[1]
  IC50: > 50 µM
[2]
  IC50: 20 µM
[3]
  IC50: 1200 nM

## C[C@@H](Oc1ccc2ncccc2c1)c1c(Cl)ccc(F)c1Cl
[4]
  IC50: > 50 µM
[1]
  IC50: 23 µM
[5]
  IC50: > 50 µM
[6]
  IC50: 24 µM
[7]
  IC50: 41 µM
[8]
  IC50: > 50 µM
[9]
  IC50: > 50 µM
[10]
  IC50: > 50 µM
[11]
  IC50: > 50 µM
[12]
  IC50: > 50 µM
[13]
  IC50: > 50 µM
[14]
  IC50: 14 µM
[15]
  IC50: > 50 µM
[2]
  IC50: 22 µM
[16]
  IC50: > 50 µM
[17]
  IC50: > 50 µM
[18]
  IC50: 46 µM
[3]
  IC50: 130 nM
[19]
  IC50: > 50 µM
[20]
  IC50: > 50 µM
[21]
  IC50: 3600 nM
[22]
  IC50: > 50 µM
[23]
  IC50: > 50 µM
[24]
  IC50: > 50 µM

## C[C@@H](Oc1ccc2ncc(/C=C/C(N)=O)cc2c1)c1c(Cl)ccc(F)c1Cl
[4]
  IC50: 6.4 µM
[1]
  IC50: 11 µM
[5]
  IC50: > 50 µM
[6]
  IC50: 6.9 µM
[7]
  IC50: > 50 µM
[8]
  IC50: > 50 µM
[25]
  solubility: < 13 µg/mL
[9]
  IC50: 28 µM
[10]
  IC50: > 50 µM
[11]
  IC50: 4.4 µM
[12]
  IC50: > 50 µM
[13]
  IC50: 10 µM
[14]
  IC50: 0.57 µM
[15]
  IC50: > 50 µM
[16]
  IC50: 18 µM
[17]
  IC50: > 50 µM
[18]
  IC50: 32 µM
[26]
  IC50: > 50 µM
[19]
  IC50: > 50 µM
[20]
  IC50: 14 µM
[21]
  IC50: 450 nM
[27]
  IC50: > 50 µM
[22]
  IC50: > 50 µM
[23]
  IC50: 26 µM
[24]
  IC50: 32 µM

## CC(Oc1ccc2ncc(CCC(N)=O)cc2c1)c1c(Cl)ccc(F)c1Cl (racemic)
[1]
  IC50: 50 µM
[28]
  IC50: 4400 nM
[2]
  IC50: > 50 µM
[3]
  IC50: 205 nM

## CC(Oc1ccc2ncccc2c1)c1c(Cl)ccc(F)c1Cl (racemic)
[1]
  IC50: 32 µM
[2]
  IC50: > 50 µM
[3]
  IC50: 453 nM

## CC(Oc1ccc2ncc(/C=C/C(N)=O)cc2c1)c1c(Cl)ccc(F)c1Cl (racemic)
[1]
  IC50: 26 µM
[28]
  IC50: 350 nM
[2]
  IC50: > 50 µM

## CNC(=O)/C=C/c1cnc2ccc(OC(C)c3c(Cl)ccc(F)c3Cl)cc2c1 (racemic)
[1]
  IC50: > 50 µM
[28]
  IC50: 240 nM
[2]
  IC50: > 50 µM

## CC(Oc1ccc2ncc(/C=C/CN)cc2c1)c1c(Cl)ccc(F)c1Cl (racemic)
[1]
  IC50: 33 µM
[28]
  IC50: 4300 nM
[2]
  IC50: 46 µM
[3]
  IC50: 368 nM

## CC(Oc1ccc2ncc(/C=C/C(=O)O)cc2c1)c1c(Cl)ccc(F)c1Cl (racemic)
[1]
  IC50: > 50 µM
[28]
  IC50: 10200 nM
[2]
  IC50: > 50 µM
[3]
  IC50: 94 nM

## CC(Oc1ccc2ncc(/C=C/C(=O)N(C)C)cc2c1)c1c(Cl)ccc(F)c1Cl (racemic)
[1]
  IC50: > 50 µM
[28]
  IC50: 610 nM
[2]
  IC50: > 50 µM
[3]
  IC50: 59 nM
